Source: ChEMBL document CHEMBL3734675, “Synthesis, antimycobacterial and antibacterial activity of fluoroquinolone derivatives containing an 3-alkoxyimino-4-(cyclopropylanimo)methylpyrrolidine moiety” (2015)
Values after ≈ are worked out from the molar mass of the structure shown.

Columns and labels:
Assay type in all cases: functional
[1] = test system: Mycobacterium tuberculosis; test: Antimycobacterial activity against Mycobacterium tuberculosis H37Rv ATCC 27294 incubated for 7 days by microplate Alamar Blue assay; conditions: H37Rv ATCC 27294, 168 h
Summary of the method: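 Fluorescence read-out. MIC is the lowest concentration that reduces fluorescence by at least 90% relative to the mean of replicate bacterium-only controls. Isoniazid and rifampicin were included as reference drugs.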

Escherichia coli [2] = test: Antibacterial activity against Escherichia coli ATCC 25922 after 18 to 24 hrs by two-fold serial dilution method
Summary of the method: (§1)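 Twofold serial dilution in agar media against Gram-positive and Gram-negative strains. Plates incubated at 35 °C for 18–24 h. MIC read as the lowest compound concentration giving complete inhibition of bacterial growth.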

Escherichia coli [3] = test: Antibacterial activity against extended-spectrum beta-lactamase producing Escherichia coli 14-1 after 18 to 24 hrs by two-fold serial dilution method; summary of the method: as §1
Escherichia coli [4] = test: Antibacterial activity against extended-spectrum beta-lactamase producing Escherichia coli 14-2 after 18 to 24 hrs by two-fold serial dilution method; summary of the method: as §1
Escherichia coli [5] = test: Antibacterial activity against Escherichia coli 14-1 after 18 to 24 hrs by two-fold serial dilution method; summary of the method: as §1
Escherichia coli [6] = test: Antibacterial activity against Escherichia coli 14-2 after 18 to 24 hrs by two-fold serial dilution method; summary of the method: as §1
Klebsiella pneumoniae [7] = test: Antibacterial activity against extended-spectrum beta-lactamase producing Klebsiella pneumoniae 14-17 after 18 to 24 hrs by two-fold serial dilution method; summary of the method: as §1
Klebsiella pneumoniae [8] = test: Antibacterial activity against extended-spectrum beta-lactamase producing Klebsiella pneumoniae 14-18 after 18 to 24 hrs by two-fold serial dilution method; summary of the method: as §1
Klebsiella pneumoniae [9] = test: Antibacterial activity against extended-spectrum beta-lactamase producing Klebsiella pneumoniae 14-19 after 18 to 24 hrs by two-fold serial dilution method; summary of the method: as §1
Klebsiella pneumoniae [10] = test: Antibacterial activity against Klebsiella pneumoniae 14-1 after 18 to 24 hrs by two-fold serial dilution method; summary of the method: as §1
Klebsiella pneumoniae [11] = test: Antibacterial activity against Klebsiella pneumoniae 14-2 after 18 to 24 hrs by two-fold serial dilution method; summary of the method: as §1
Klebsiella pneumoniae [12] = test: Antibacterial activity against Klebsiella pneumoniae 14-3 after 18 to 24 hrs by two-fold serial dilution method; summary of the method: as §1
Klebsiella pneumoniae [13] = test: Antibacterial activity against Klebsiella pneumoniae 14-4 after 18 to 24 hrs by two-fold serial dilution method; summary of the method: as §1
Pseudomonas aeruginosa [14] = test: Antibacterial activity against Pseudomonas aeruginosa ATCC 27853 after 18 to 24 hrs by two-fold serial dilution method; summary of the method: as §1
Pseudomonas aeruginosa [15] = test: Antibacterial activity against Pseudomonas aeruginosa 14-9 after 18 to 24 hrs by two-fold serial dilution method; summary of the method: as §1
Pseudomonas aeruginosa [16] = test: Antibacterial activity against Pseudomonas aeruginosa 14-14 after 18 to 24 hrs by two-fold serial dilution method; summary of the method: as §1
Pseudomonas aeruginosa [17] = test: Antibacterial activity against Pseudomonas aeruginosa 14-15 after 18 to 24 hrs by two-fold serial dilution method; summary of the method: as §1
Pseudomonas aeruginosa [18] = test: Antibacterial activity against Pseudomonas aeruginosa 14-16 after 18 to 24 hrs by two-fold serial dilution method; summary of the method: as §1
Staphylococcus aureus [19] = test: Antibacterial activity against Staphylococcus aureus CMCC 26003 after 18 to 24 hrs by two-fold serial dilution method; summary of the method: as §1
Staphylococcus aureus [20] = test: Antibacterial activity against methicillin-sensitive Staphylococcus aureus 14-1 after 18 to 24 hrs by two-fold serial dilution method; summary of the method: as §1
Staphylococcus aureus [21] = test: Antibacterial activity against methicillin-sensitive Staphylococcus aureus 14-3 after 18 to 24 hrs by two-fold serial dilution method; summary of the method: as §1
Staphylococcus aureus [22] = test: Antibacterial activity against methicillin-sensitive Staphylococcus aureus 14-4 after 18 to 24 hrs by two-fold serial dilution method; summary of the method: as §1
Staphylococcus aureus [23] = test: Antibacterial activity against methicillin-resistant Staphylococcus aureus 14-4 after 18 to 24 hrs by two-fold serial dilution method
Summary of the method: (§2)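 Agar media, standard twofold serial dilution. MIC is the lowest concentration giving complete inhibition of bacterial growth after incubation at 35 °C for 18–24 h. Ciprofloxacin and levofloxacin were run as comparators.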

Staphylococcus aureus [24] = test: Antibacterial activity against methicillin-resistant Staphylococcus aureus 14-5 after 18 to 24 hrs by two-fold serial dilution method; summary of the method: as §2
[25] = test system: Staphylococcus epidermidis; test: Antibacterial activity against methicillin-sensitive Staphylococcus epidermidis 14-2 after 18 to 24 hrs by two-fold serial dilution method; summary of the method: as §1
[26] = test system: Staphylococcus epidermidis; test: Antibacterial activity against methicillin-resistant Staphylococcus epidermidis 14-21 after 18 to 24 hrs by two-fold serial dilution method; summary of the method: as §2
[27] = test system: Staphylococcus epidermidis; test: Antibacterial activity against methicillin-resistant Staphylococcus epidermidis 14-22 after 18 to 24 hrs by two-fold serial dilution method; summary of the method: as §2
[28] = test system: Staphylococcus epidermidis; test: Antibacterial activity against methicillin-resistant Staphylococcus epidermidis 14-37 after 18 to 24 hrs by two-fold serial dilution method; summary of the method: as §2
[29] = test system: Staphylococcus epidermidis; test: Antibacterial activity against methicillin-resistant Staphylococcus epidermidis 14-39 after 18 to 24 hrs by two-fold serial dilution method; summary of the method: as §2
Streptococcus pneumoniae = test: Antibacterial activity against methicillin-resistant Streptococcus pneumoniae ATCC 19615 after 18 to 24 hrs by two-fold serial dilution method; summary of the method: as §2
Enterococcus faecium [30] = test: Antibacterial activity against Enterococcus faecium 14-2 after 18 to 24 hrs by two-fold serial dilution method; summary of the method: as §1
Enterococcus faecium [31] = test: Antibacterial activity against Enterococcus faecium 14-5 after 18 to 24 hrs by two-fold serial dilution method; summary of the method: as §1
Enterococcus faecium [32] = test: Antibacterial activity against Enterococcus faecium 14-6 after 18 to 24 hrs by two-fold serial dilution method; summary of the method: as §1
Enterococcus faecalis [33] = test: Antibacterial activity against Enterococcus faecalis 14-1 after 18 to 24 hrs by two-fold serial dilution method; summary of the method: as §1
Enterococcus faecalis [34] = test: Antibacterial activity against Enterococcus faecalis 14-2 after 18 to 24 hrs by two-fold serial dilution method; summary of the method: as §1

Structure (SMILES) | MIC90 [1] [µg/mL] | MIC (Escherichia coli [2]) [µg/mL] | MIC (Escherichia coli [3]) [µg/mL] | MIC (Escherichia coli [4]) [µg/mL] | MIC (Escherichia coli [5]) [µg/mL] | MIC (Escherichia coli [6]) [µg/mL] | MIC (Klebsiella pneumoniae [7]) [µg/mL] | MIC (Klebsiella pneumoniae [8]) [µg/mL] | MIC (Klebsiella pneumoniae [9]) [µg/mL] | MIC (Klebsiella pneumoniae [10]) [µg/mL] | MIC (Klebsiella pneumoniae [11]) [µg/mL] | MIC (Klebsiella pneumoniae [12]) [µg/mL] | MIC (Klebsiella pneumoniae [13]) [µg/mL] | MIC (Pseudomonas aeruginosa [14]) [µg/mL] | MIC (Pseudomonas aeruginosa [15]) [µg/mL] | MIC (Pseudomonas aeruginosa [16]) [µg/mL] | MIC (Pseudomonas aeruginosa [17]) [µg/mL] | MIC (Pseudomonas aeruginosa [18]) [µg/mL] | MIC (Staphylococcus aureus [19]) [µg/mL] | MIC (Staphylococcus aureus [20]) [µg/mL] | further results
CCO/N=C1/CN(c2nc3c(cc2F)c(=O)c(C(=O)O)cn3[C@@H]2C[C@@H]2F)CC1(C)CNC1CC1 (stereo not given in full) | 0.6 (≈ 1.26 µM) | 2 (≈ 4.21 µM) | 32 (≈ 67.3 µM) | > 128 | > 128 | > 128 | 64 (≈ 135 µM) | 128 (≈ 269 µM) | 64 (≈ 135 µM) | 64 (≈ 135 µM) | 128 (≈ 269 µM) | 128 (≈ 269 µM) | > 128 | 32 (≈ 67.3 µM) | 32 (≈ 67.3 µM) | 128 (≈ 269 µM) | 64 (≈ 135 µM) | 64 (≈ 135 µM) | 0.015 (≈ 0.0315 µM) | 1 (≈ 2.1 µM) | MIC (Staphylococcus aureus [21]): 2 µg/mL (≈ 4.21 µM); MIC (Staphylococcus aureus [22]): 1 µg/mL (≈ 2.1 µM); MIC (Staphylococcus aureus [23]): 4 µg/mL (≈ 8.41 µM); MIC (Staphylococcus aureus [24]): 2 µg/mL (≈ 4.21 µM); MIC [25]: 16 µg/mL (≈ 33.6 µM); MIC [26]: 4 µg/mL (≈ 8.41 µM); MIC [27]: 4 µg/mL (≈ 8.41 µM); MIC [28]: 2 µg/mL (≈ 4.21 µM); MIC [29]: 4 µg/mL (≈ 8.41 µM); MIC (Streptococcus pneumoniae): 0.25 µg/mL (≈ 0.526 µM); MIC (Enterococcus faecium [30]): 4 µg/mL (≈ 8.41 µM); MIC (Enterococcus faecium [31]): 2 µg/mL (≈ 4.21 µM); MIC (Enterococcus faecium [32]): 4 µg/mL (≈ 8.41 µM); MIC (Enterococcus faecalis [33]): 16 µg/mL (≈ 33.6 µM); MIC (Enterococcus faecalis [34]): 1 µg/mL (≈ 2.1 µM)
Nc1nc(-n2cc(C(=O)O)c(=O)c3cc(F)c(N4C/C(=N/OCc5ccccc5)C(CNC5CC5)C4)nc32)c(F)cc1F (stereo not given) | > 32 | 8 (≈ 13.5 µM) | 64 (≈ 108 µM) | > 128 | > 128 | > 128 | 128 (≈ 216 µM) | > 128 | 128 (≈ 216 µM) | 64 (≈ 108 µM) | 128 (≈ 216 µM) | > 128 | > 128 | 128 (≈ 216 µM) | 128 (≈ 216 µM) | 128 (≈ 216 µM) | 128 (≈ 216 µM) | 128 (≈ 216 µM) | 0.015 (≈ 0.0253 µM) | 16 (≈ 27 µM) | MIC (Staphylococcus aureus [21]): 32 µg/mL (≈ 53.9 µM); MIC (Staphylococcus aureus [22]): 32 µg/mL (≈ 53.9 µM); MIC (Staphylococcus aureus [23]): 64 µg/mL (≈ 108 µM); MIC (Staphylococcus aureus [24]): 8 µg/mL (≈ 13.5 µM); MIC [25]: 128 µg/mL (≈ 216 µM); MIC [26]: 64 µg/mL (≈ 108 µM); MIC [27]: 128 µg/mL (≈ 216 µM); MIC [28]: 128 µg/mL (≈ 216 µM); MIC [29]: 64 µg/mL (≈ 108 µM); MIC (Streptococcus pneumoniae): 16 µg/mL (≈ 27 µM); MIC (Enterococcus faecium [30]): 64 µg/mL (≈ 108 µM); MIC (Enterococcus faecium [31]): 64 µg/mL (≈ 108 µM); MIC (Enterococcus faecium [32]): 128 µg/mL (≈ 216 µM); MIC (Enterococcus faecalis [33]): 64 µg/mL (≈ 108 µM); MIC (Enterococcus faecalis [34]): 8 µg/mL (≈ 13.5 µM)
O=C(O)c1cn([C@@H]2C[C@@H]2F)c2nc(N3C/C(=N/OCc4ccccc4)C(CNC4CC4)C3)c(F)cc2c1=O (stereo not given in full) | 2.1 (≈ 4.01 µM) | 0.25 (≈ 0.478 µM) | 16 (≈ 30.6 µM) | > 128 | > 128 | > 128 | 64 (≈ 122 µM) | 64 (≈ 122 µM) | 128 (≈ 244 µM) | 128 (≈ 244 µM) | 64 (≈ 122 µM) | 128 (≈ 244 µM) | > 128 | 32 (≈ 61.1 µM) | 8 (≈ 15.3 µM) | 64 (≈ 122 µM) | 64 (≈ 122 µM) | 64 (≈ 122 µM) | < 0.008 | 4 (≈ 7.64 µM) | MIC (Staphylococcus aureus [21]): 4 µg/mL (≈ 7.64 µM); MIC (Staphylococcus aureus [22]): 16 µg/mL (≈ 30.6 µM); MIC (Staphylococcus aureus [23]): 32 µg/mL (≈ 61.1 µM); MIC (Staphylococcus aureus [24]): 8 µg/mL (≈ 15.3 µM); MIC [25]: 32 µg/mL (≈ 61.1 µM); MIC [26]: 16 µg/mL (≈ 30.6 µM); MIC [27]: 8 µg/mL (≈ 15.3 µM); MIC [28]: 16 µg/mL (≈ 30.6 µM); MIC [29]: 64 µg/mL (≈ 122 µM); MIC (Streptococcus pneumoniae): 1 µg/mL (≈ 1.91 µM); MIC (Enterococcus faecium [30]): 8 µg/mL (≈ 15.3 µM); MIC (Enterococcus faecium [31]): 16 µg/mL (≈ 30.6 µM); MIC (Enterococcus faecium [32]): 32 µg/mL (≈ 61.1 µM); MIC (Enterococcus faecalis [33]): 64 µg/mL (≈ 122 µM); MIC (Enterococcus faecalis [34]): 1 µg/mL (≈ 1.91 µM)
